The text below walks through data of publication PMC8970626 (Biochemistry, 2022).

Numbering of substitutions follows the chain as printed. In names and notes the source's numbering stands. Several values for one entry are separate records, joined by “and”; a condition that tells them apart may be missing. Equal values may be shown once.

One data set concerns rat CYP24A1. The conditions noted are these: cited from earlier work.
In the next data set the target is T1, human CYP24A1 (hCYP24A1) (Homo sapiens, UniProt Q07973).
T1 sequence (Q07973 36-514): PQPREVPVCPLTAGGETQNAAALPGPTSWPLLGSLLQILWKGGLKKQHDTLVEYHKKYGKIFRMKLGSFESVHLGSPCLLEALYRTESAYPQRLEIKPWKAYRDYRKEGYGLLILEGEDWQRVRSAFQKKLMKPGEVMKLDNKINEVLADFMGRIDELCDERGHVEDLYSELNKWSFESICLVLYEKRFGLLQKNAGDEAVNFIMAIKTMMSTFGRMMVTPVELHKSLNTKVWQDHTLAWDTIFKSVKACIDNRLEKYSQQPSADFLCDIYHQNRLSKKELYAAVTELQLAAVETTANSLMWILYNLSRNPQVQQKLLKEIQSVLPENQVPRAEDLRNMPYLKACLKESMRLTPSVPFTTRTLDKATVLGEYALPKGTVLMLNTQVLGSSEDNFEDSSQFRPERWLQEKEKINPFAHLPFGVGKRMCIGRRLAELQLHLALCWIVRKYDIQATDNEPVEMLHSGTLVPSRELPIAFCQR
Kind of data set: Spectral ligand binding assay with hCYP24A1. The conditions noted are these: for spectral response on titration (type-I, high-spin transition): hCYP24A1 without hAdx.

In a further data set the target is T2, hCYP24A1 (Homo sapiens, UniProt Q07973).
T2 sequence (Q07973 36-514): T1 sequence (Q07973 36-514)
T2 sequence (P10109 61-184 D132N/D136N partner): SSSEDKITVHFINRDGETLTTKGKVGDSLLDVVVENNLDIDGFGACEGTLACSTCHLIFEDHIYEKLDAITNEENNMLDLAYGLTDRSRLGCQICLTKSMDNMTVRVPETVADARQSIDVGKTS
The data set is described as follows: Reconstituted hCYP24A1 functional assay. The format is biochemical. The conditions noted are these: D72N_D76N hAdx double mutant; substrate 5 μM.

Another data set deals with T3, rat CYP24A1 (rCYP24A1) (Rattus norvegicus, UniProt Q09128).
T3 sequence (Q09128 36-514): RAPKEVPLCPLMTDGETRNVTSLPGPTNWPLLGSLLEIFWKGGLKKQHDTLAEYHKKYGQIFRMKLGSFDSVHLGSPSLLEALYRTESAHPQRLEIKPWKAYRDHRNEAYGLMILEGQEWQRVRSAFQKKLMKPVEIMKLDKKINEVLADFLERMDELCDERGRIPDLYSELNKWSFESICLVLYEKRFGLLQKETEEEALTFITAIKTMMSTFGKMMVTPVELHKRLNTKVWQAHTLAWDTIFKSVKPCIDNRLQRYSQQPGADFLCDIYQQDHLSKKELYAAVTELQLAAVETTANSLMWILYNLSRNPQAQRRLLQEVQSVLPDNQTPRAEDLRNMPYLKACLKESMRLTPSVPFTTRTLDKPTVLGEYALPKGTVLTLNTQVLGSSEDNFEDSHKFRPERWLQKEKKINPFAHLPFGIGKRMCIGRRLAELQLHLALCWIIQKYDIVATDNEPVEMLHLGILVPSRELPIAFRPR
Kind of data set: Spectral ligand binding assay with rCYP24A1. To be noted: rCYP24A1, no Adx. Summed up:
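UV-visible difference-spectra titration at ambient temperature with enzyme at 1 μM in 10 mM potassium phosphate. Ligand added from DMSO stock, solvent ≤2%, with 8 min incubation per point before each wavelength scan. Where Adx was present, 10 μM hAdx (WT or L80V) was baselined in the cuvette before enzyme and ligand.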

The target of data set [1] is T4, human cytochrome P450 24A1 (hCYP24A1), cleaved and separated from the hAdx_hCYP24A1 fusion (human, UniProt Q07973 36-514).
T4 sequence (looked up): T1 sequence (Q07973 36-514)
The data set is described as follows: cross-linking.

As a reminder, the Kd is the concentration at which binding is half-saturated. High values mean weaker binding, low ones tighter binding. Turning to `C=C1/C(=C\C=C2/CCC[C@]3(C)[C@@H]([C@H](C)CCCC(C)C)CC[C@@H]23)C[C@@H](O)C[C@@H]1O` [1α(OH)D], in the data set with rat CYP24A1, the “substrate quality for rat CYP24A1” value is recorded as “poor substrate”. On human CYP24A1 (hCYP24A1) (+hAdx (WT, 10-fold, 10 μM)), this molecule displayed a Kd of 700 ± 50 nM and a ΔAmax of 0.055 ± 0.004 AU. On human CYP24A1 (hCYP24A1) (hCYP24A1 1 μM, no hAdx), this molecule came in with a Kd of 400 ± 100 nM and a ΔAmax of 0.04 ± 0.008 AU. In addition, at human CYP24A1 (hCYP24A1), the “spectral response on titration (type-I, high-spin transition)” value (from here on “spectral response on titration”) is given as “type-I response, albeit with a more noticeable increase in the high-spin transition”.

`C=C1CC[C@H](O)C/C1=C/C=C1\CCC[C@]2(C)[C@@H]([C@H](C)CCCC(C)(C)O)CC[C@@H]12` [25(OH)D]: on human CYP24A1 (hCYP24A1), the “spectral response on titration” value was “no measureable high-spin form is detected”. The “binding affinity relative to other substrates” value on human CYP24A1 (hCYP24A1) (interaction could not be saturated) is recorded as “likely binds with a weaker affinity than the other substrates tested”.

Regarding `C=C1/C(=C\C=C2/CCC[C@]3(C)[C@@H]([C@H](C)CCCC(C)(C)O)CC[C@@H]23)C[C@@H](O)C[C@@H]1O` [1α,25(OH)2D], the ΔAmax at human CYP24A1 (hCYP24A1) (10-fold excess of D72N_D76N hAdx) was 0.02 ± 0.002 AU; at human CYP24A1 (hCYP24A1) (10-fold excess of L80I hAdx) it was 0.04 ± 0.003 AU; on human CYP24A1 (hCYP24A1) (10-fold excess of L80Q hAdx) it was 0.02 ± 0.001 AU; at human CYP24A1 (hCYP24A1) (10-fold excess of L80V hAdx), 0.04 ± 0.003 AU; on human CYP24A1 (hCYP24A1) (+hAdx (WT, 10-fold, 10 μM)), 0.03 ± 0.004 AU; at human CYP24A1 (hCYP24A1) (hCYP24A1 1 μM, no hAdx), 0.03 ± 0.004 AU and 0.03 ± 0.005 AU. Besides, the ΔAmax at rat CYP24A1 (rCYP24A1) turned out to be 0.05 ± 0.004 AU. For the same molecule, the “spectral response on titration” value at human CYP24A1 (hCYP24A1) was “type-I transition of the Soret band”. The substrate remaining entry at hCYP24A1 is on record as “approximately 60%”.

At human CYP24A1 (hCYP24A1) (+hAdx (WT, 10-fold, 10 μM)), `C=C1/C(=C/C=C2\CCC[C@@]3(C)C2CC[C@@H]3C(C)CCC(O)C(C)(C)O)C[C@@H](O)C[C@@H]1O` (stereo partly drawn) [1α,24,25(OH)3D] registered a Kd of 4000 ± 40 nM and a ΔAmax of 0.04 ± 0.003 AU. The “spectral response on titration” value at human CYP24A1 (hCYP24A1) was “only a minimal type-I response”.

B1: human adrenodoxin (hAdx), unfused, wild type (natural protein)
chain: T2 sequence (P10109 61-184 D132N/D136N partner) with N72D, N76D
Regarding B1, in data set [1], the binding result is on record as “binds”.

B2: human adrenodoxin mutant L80I (natural protein)
chain: T2 sequence (P10109 61-184 D132N/D136N partner) with N72D, N76D, L80I
Take B2: the binding result in data set [1] is listed as “binds”.

B3: human adrenodoxin mutant L80V (natural protein)
chain: T2 sequence (P10109 61-184 D132N/D136N partner) with N72D, N76D, L80V
For B3, the binding result in data set [1] is listed as “binds”.

B4: human adrenodoxin mutant L80Q (natural protein)
chain: T2 sequence (P10109 61-184 D132N/D136N partner) with N72D, N76D, L80Q
With B4, the binding result in data set [1] is reported as “binds”.
